Results published in ChEMBL document CHEMBL1142431, “Benzodioxoles: novel cannabinoid-1 receptor inverse agonists for the treatment of obesity” (J Med Chem, 2008).
Active and inactive are the calls of the source. The calls are words filed in the database; no cut-off is given here.

What was measured:
Homo sapiens [1] = species: Homo sapiens; test: Selectivity for human CB1 receptor over human glucocorticoid receptor
Mus musculus = test: Reversal of CP-55940-induced hypothermia in NMRI mouse assessed as rectal temperature at 30 mg/kg, ip; format: functional; conditions: route intraperitoneal, read-out: ID50 (the source's name)
In short: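 Mice housed eight per group, eight per dose, habituated at least 2 h. Test compound in 0.3% Tween 80 (10 mL/kg) given 90 min before CP 55940 (0.3 mg/kg iv, same vehicle). Body temperature read 20 min before compound, just before CP 55940, and 20 min after it.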

[2] = Selectivity for human CB1 receptor over choline transporter
Homo sapiens [3] = species: Homo sapiens; test: Selectivity for human CB1 receptor over human bradykinin B2 receptor
[4] = Selectivity for human CB1 receptor over P2X receptor
[5] = Selectivity for human CB1 receptor over sodium channel
Homo sapiens [6] = species: Homo sapiens; test: Selectivity for human CB1 receptor over human adrenergic beta-1 receptor
[7] = Selectivity for human CB1 receptor over SK1 calcium channel
[8] = Selectivity for human CB1 receptor over AMPA receptor
[9] = Selectivity for human CB1 receptor over adrenergic alpha-1 receptor
[10] = Selectivity for human CB1 receptor over NMDA receptor
Homo sapiens [11] = species: Homo sapiens; test: Selectivity for human CB1 receptor over human AT1 receptor
Rattus norvegicus = test: Reduction in progression of body weight in diet-induced obesity Sprague-Dawley rat model at 10 mg/kg, po for 16 days; format: functional, organism-based; parameters: dose 10 mg/kg
In short: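 Obese Sprague-Dawley rats (HFD 10 weeks from 3 weeks old, selected as >2 SD above chow controls), n = 9 per group, gavage-adapted 3 days, then dosed daily by gavage at 5:00 p.m. for 16 days in water with 7.5% gelatine and 0.62% NaCl, 2 mL/kg; body weight and food intake recorded daily.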

[12] = Selectivity for human CB1 receptor over 5HTT
[13] = Aqueous solubility at pH 6.5 by lyophilisation solubility assay; format: physicochemical
In short: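 Duplicate samples from 10 mM DMSO stock; DMSO evaporated 1 h, residue taken up in 50 mM phosphate buffer pH 6.5, stirred 1 h, shaken 2 h, left overnight. Filtrate and 1/10 dilution read by direct UV or HPLC-UV against four-point calibration; range for MW 500 0-666 µg/mL; >80% dissolved reported as greater-than.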

Homo sapiens [14] = species: Homo sapiens; test: Selectivity for human CB1 receptor over human ORL1 receptor

`O=C(c1cc2c(cc1F)O[C@](c1ccc(F)cc1)(c1ccc(Cl)cc1Cl)O2)N1CCOCC1` gave a Selectivity ratio (Homo sapiens [1]) of 300, an ED50 (Mus musculus) of 4 mg/kg and a Selectivity ratio [2] of 300. It also gave a Selectivity ratio (Homo sapiens [3]) of 300, a Selectivity ratio [4] of 300 and a Selectivity ratio [5] of 300. For the same compound, the Selectivity ratio (Homo sapiens [6]) was 300, the Selectivity ratio [7] was 300 and the Selectivity ratio [8] was 300. For the same compound, the Selectivity ratio [9] was 300, the Selectivity ratio [10] was 300 and the Selectivity ratio (Homo sapiens [11]) was 300. For the same compound, the Activity (Rattus norvegicus) was “Active”, the Selectivity ratio [12] was 300 and the solubility [13] was less than 1 µg/mL. For the same compound, the Selectivity ratio (Homo sapiens [14]) was 300.
